What was measured:
[1] = target: 3',5'-cyclic-AMP phosphodiesterase 4B (Homo sapiens, UniProt Q07343); test: Inhibition of PDE4B1 expressed in yeast
Method in brief: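 Human recombinant PDE4A4, PDE4B1 or PDE4D3 made in galactose-induced […]; dialysed extracts (~4 μg protein) used. Hydrolysis of 15 nM [3H]-cAMP in 50 mM Tris pH 7.5, 8.3 mM MgCl2, 1.7 mM EGTA, final DMSO 5%, 60 min at room temperature. Reaction stopped with SPA beads, then scintillation counted. Compounds tested 10 μM to 10 pM in duplicate; IC50 calculated.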

[2] = target: 3',5'-cyclic-AMP phosphodiesterase 4D (Homo sapiens, UniProt Q08499); test: Inhibition of PDE4D3 expressed in yeast
[3] = target: 3',5'-cyclic-AMP phosphodiesterase 4A (Homo sapiens, UniProt P27815); test: Inhibition of PDE4A4 expressed in yeast
[4] = Apparent permeability from apical to basolateral side of human Caco-2 cells; assay type: ADME, cell-based
Method in brief: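 Caco-2 cells seeded at 500 000 cells/well on collagen-coated PET membranes (1 μm pores), differentiated and used six days post-seeding. Compound applied in HBSS with 10 mM Hepes and 25 mM glucose, pH 7.4, at most 1% DMSO, on the apical side. Samples taken after 3 h and analysed by HPLC-UV. [3H]mannitol 115 nM served as integrity control.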

Blood = test: Antiinflammatory activity against LPS-induced TNFalpha production in human whole blood by ELISA; assay type: functional, tissue-based
Method in brief: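 Human whole blood preincubated at 37 °C for 10 min with LPS at final 1 μg/mL; inhibitors in 100% DMSO added at increasing concentrations, blood (LPS-free for controls) incubated 24 h at 37 °C under agitation. Reaction stopped on ice with PBS and centrifugation; serum TNFα measured by sandwich ELISA, TMB substrate, 450 nm. Experiments run 2-3 times, duplicates averaged, given as pg/mL.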

3',5'-cyclic-AMP phosphodiesterase 4D, sequence (Q08499 whole entry): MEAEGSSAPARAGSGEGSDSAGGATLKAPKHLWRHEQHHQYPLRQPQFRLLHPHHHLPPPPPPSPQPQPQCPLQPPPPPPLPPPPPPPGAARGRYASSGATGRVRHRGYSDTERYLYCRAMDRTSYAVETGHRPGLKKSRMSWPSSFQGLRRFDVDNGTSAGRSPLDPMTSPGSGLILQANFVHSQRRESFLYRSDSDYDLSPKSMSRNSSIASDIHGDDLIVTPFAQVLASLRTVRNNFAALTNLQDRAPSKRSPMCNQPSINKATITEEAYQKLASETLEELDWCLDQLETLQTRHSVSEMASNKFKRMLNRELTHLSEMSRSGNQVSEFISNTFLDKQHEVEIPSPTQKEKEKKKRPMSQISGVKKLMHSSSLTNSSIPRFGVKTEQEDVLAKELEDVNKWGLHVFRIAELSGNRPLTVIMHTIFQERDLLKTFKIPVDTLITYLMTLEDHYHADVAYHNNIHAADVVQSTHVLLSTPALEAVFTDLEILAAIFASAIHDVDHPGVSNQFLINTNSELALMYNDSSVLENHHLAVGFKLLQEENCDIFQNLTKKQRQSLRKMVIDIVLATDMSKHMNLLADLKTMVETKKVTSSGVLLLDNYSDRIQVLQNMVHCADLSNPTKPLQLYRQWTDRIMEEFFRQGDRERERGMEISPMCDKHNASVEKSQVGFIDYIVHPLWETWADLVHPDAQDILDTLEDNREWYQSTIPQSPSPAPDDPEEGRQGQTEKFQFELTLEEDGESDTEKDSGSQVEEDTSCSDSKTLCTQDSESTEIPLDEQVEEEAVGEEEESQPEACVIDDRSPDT
3',5'-cyclic-AMP phosphodiesterase 4B, sequence (Q07343 whole entry): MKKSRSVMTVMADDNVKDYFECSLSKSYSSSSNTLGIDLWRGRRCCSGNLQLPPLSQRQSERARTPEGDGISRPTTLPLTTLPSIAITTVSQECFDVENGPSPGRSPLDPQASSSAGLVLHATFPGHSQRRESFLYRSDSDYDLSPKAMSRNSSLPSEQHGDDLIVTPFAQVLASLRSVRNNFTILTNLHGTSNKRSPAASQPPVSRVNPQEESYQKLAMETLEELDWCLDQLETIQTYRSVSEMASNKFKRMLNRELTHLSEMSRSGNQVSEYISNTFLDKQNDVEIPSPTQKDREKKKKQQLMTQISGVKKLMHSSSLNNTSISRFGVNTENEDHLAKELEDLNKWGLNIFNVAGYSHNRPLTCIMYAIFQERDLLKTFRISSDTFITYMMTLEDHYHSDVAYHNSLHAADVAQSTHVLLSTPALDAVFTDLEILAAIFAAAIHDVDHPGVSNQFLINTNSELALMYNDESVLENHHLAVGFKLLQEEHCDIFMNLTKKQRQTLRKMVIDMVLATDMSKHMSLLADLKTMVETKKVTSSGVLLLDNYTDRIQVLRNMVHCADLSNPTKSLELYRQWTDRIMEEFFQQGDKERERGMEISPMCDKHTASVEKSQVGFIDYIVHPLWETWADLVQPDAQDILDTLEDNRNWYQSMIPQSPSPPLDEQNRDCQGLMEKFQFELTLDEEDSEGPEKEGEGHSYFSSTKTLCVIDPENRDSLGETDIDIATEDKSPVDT
3',5'-cyclic-AMP phosphodiesterase 4A, sequence (P27815 whole entry): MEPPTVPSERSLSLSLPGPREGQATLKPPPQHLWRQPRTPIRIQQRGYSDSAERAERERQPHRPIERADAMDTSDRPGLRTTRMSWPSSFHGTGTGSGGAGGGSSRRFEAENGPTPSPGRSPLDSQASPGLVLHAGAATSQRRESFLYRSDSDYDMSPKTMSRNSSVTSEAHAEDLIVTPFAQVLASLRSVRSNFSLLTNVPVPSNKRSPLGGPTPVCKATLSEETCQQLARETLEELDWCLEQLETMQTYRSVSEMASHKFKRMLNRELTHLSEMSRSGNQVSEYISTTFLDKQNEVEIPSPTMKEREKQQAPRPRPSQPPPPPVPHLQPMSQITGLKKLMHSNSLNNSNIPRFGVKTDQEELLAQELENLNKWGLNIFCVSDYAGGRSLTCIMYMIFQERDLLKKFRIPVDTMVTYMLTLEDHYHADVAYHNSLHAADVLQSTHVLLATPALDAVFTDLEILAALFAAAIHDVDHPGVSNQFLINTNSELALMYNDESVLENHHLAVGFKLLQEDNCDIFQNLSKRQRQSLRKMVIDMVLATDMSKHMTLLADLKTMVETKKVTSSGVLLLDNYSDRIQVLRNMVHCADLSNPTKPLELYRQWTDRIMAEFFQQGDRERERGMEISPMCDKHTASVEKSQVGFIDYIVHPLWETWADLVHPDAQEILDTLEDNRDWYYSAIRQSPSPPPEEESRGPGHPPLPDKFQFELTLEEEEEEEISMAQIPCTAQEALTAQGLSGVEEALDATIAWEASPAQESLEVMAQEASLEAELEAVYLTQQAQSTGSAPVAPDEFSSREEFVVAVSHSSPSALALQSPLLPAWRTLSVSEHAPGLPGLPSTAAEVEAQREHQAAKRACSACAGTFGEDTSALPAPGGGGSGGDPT

SMILES	IC50 [1]	IC50 [2]	IC50 [3]	Papp A→B [4]	IC50 (Blood)
CC(C)Cc1nc2sc3c(NCCN4CCOCC4)ncnc3c2c2c1CCC(C)(C)C2	7.2 nM	39 nM	6.7 nM	0.4 ×10⁻⁶ cm/s	1280 nM
COc1ccccc1CNc1ncnc2c1sc1nc(N3CCOCC3)c3c(c12)CC(C)(C)OC3	40 nM	119 nM	67 nM	–	1190 nM
CC1(C)CCc2c(N3CCOCC3)nc3sc4c(NCc5cccnc5)ncnc4c3c2C1	3.6 nM	32 nM	4.5 nM	–	381 nM
COc1ccccc1CNc1ncnc2c1sc1nc(N3CCOCC3)c3c(c12)CC(C)(C)CC3	213 nM	–	–	–	–
Cc1nc2sc3c(NCCN4CCOCC4)ncnc3c2c2c1CCC(C)(C)C2	37 nM	34 nM	97 nM	–	912 nM
CC1(C)CCc2c(N3CCOCC3)nc3sc4c(N(CCO)CCN5CCOCC5)ncnc4c3c2C1	2.8 nM	1.8 nM	6.4 nM	–	327 nM
CC1(C)CCc2c(-c3ccoc3)nc3sc4c(NCCN5CCOCC5)ncnc4c3c2C1	2.9 nM	3.1 nM	9 nM	–	1240 nM
CC1(C)Cc2c(c(N3CCOCC3)nc3sc4c(NCc5ccncc5)ncnc4c23)CO1	22 nM	128 nM	97 nM	–	1020 nM
CN(Cc1ccccc1)c1nc2sc3c(NCCN4CCOCC4)ncnc3c2c2c1CCC(C)(C)C2	865 nM	–	–	–	–
CC1(C)Cc2c(c(N3CCOCC3)nc3sc4c(NCc5cccnc5)ncnc4c23)CO1	5.7 nM	52 nM	48 nM	–	639 nM
CNc1nc2sc3c(NCCN4CCOCC4)ncnc3c2c2c1CCC(C)(C)C2	9.9 nM	4.2 nM	18 nM	13.7 ×10⁻⁶ cm/s	233 nM
COc1ccc(C2CNC(=O)C2)cc1OC1CCCC1 (stereo not given) [ROLIPRAM]	–	–	–	–	1480 nM
CC1(C)Cc2c(c(N3CCOCC3)nc3sc4c(N(CCN5CCOCC5)Cc5cccnc5)ncnc4c23)CO1	4.5 nM	19 nM	5 nM	–	401 nM
CC1(C)CCc2c(-c3ccco3)nc3sc4c(NCCN5CCOCC5)ncnc4c3c2C1	3.8 nM	7.9 nM	5.4 nM	–	1090 nM
CC1(C)CCc2c(N3CCOCC3)nc3sc4c(NCc5ccncc5)ncnc4c3c2C1	11 nM	13 nM	19 nM	–	2040 nM

Now from value to compound:

IC50 [1]	IC50 [2]	IC50 [3]	Papp A→B [4]	IC50 (Blood)	SMILES
167 nM	–	–	–	–	CC1(C)Cc2c(c(N3CCOCC3)nc3sc4c(NCCCN5CCCC5=O)ncnc4c23)CO1
2.9 nM	4.6 nM	74 nM	–	1370 nM	CC1(C)CCc2c(N3CCOCC3)nc3sc4c(NCCN5CCOCC5)ncnc4c3c2C1
51 nM	–	–	–	–	CNc1nc2sc3c(NCCN4CCOCC4)ncnc3c2c2c1COC(C)(C)C2
284 nM	–	–	–	–	CC1(C)Cc2c(c(N3CCOCC3)nc3sc4c(NCCN5CCCCC5)ncnc4c23)CO1
21 nM	61 nM	18 nM	–	2150 nM	CC1(C)CCc2c(N3CCOCC3)nc3sc4c(NCCCN5CCCC5=O)ncnc4c3c2C1
274 nM	–	–	–	–	CC1(C)CCc2c(N3CCOCC3)nc3sc4c(NCCN5CCOCC5)ncnc4c3c21
8.05 nM	11 nM	43 nM	–	655 nM	CC1(C)CCc2c(N3CCCC3)nc3sc4c(NCCN5CCOCC5)ncnc4c3c2C1
1200 nM	–	–	–	–	CN1CCN(c2nc3sc4c(NCCN5CCOCC5)ncnc4c3c3c2COC(C)(C)C3)CC1
333 nM	–	–	–	–	CC1(C)Cc2c(N3CCOCC3)nc3sc4c(NCCN5CCOCC5)ncnc4c3c2C1
1770 nM	–	–	–	–	c1nc(NCCN2CCOCC2)c2sc3nc(N4CCOCC4)c4c(c3c2n1)CCOC4
26 nM	604 nM	63 nM	–	235 nM	CC1(C)Cc2c(c(N3CCOCC3)nc3sc4c(NCCN5CCOCC5)ncnc4c23)CO1
13 nM	39 nM	23 nM	–	537 nM	CC1(C)Cc2c(c(N3CCOCC3)nc3sc4c(N(CCO)CCN5CCOCC5)ncnc4c23)CO1
3700 nM	–	–	–	3270 nM	CN1Cc2c(N3CCOCC3)nc3sc4c(NCCN5CCOCC5)ncnc4c3c2CC1(C)C
45 nM	25 nM	20 nM	21.9 ×10⁻⁶ cm/s	261 nM	CN(C)c1nc2sc3c(NCCN4CCOCC4)ncnc3c2c2c1COC(C)(C)C2
90 nM	–	–	–	2040 nM	CCC1(C)Cc2c(c(N3CCOCC3)nc3sc4c(NCCN5CCOCC5)ncnc4c23)CO1 (stereo not given)
95 nM	–	–	–	–	CN1CCN(c2nc3sc4c(NCCN5CCOCC5)ncnc4c3c3c2CCC(C)(C)C3)CC1

Reference: ChEMBL document CHEMBL1255195, “Synthesis and biological activity of pyrido[3',2':4,5]thieno[3,2-d]pyrimidines as phosphodiesterase type 4 inhibitors” (J Med Chem, 2010)
